Laboratory results published in ChEMBL document CHEMBL1921707 (J Med Chem, 2011).

What was measured:
Format in all cases: cell-based
[1] = molecular target: Histamine H3 receptor (Homo sapiens, UniProt Q9Y5N1); assay: Displacement of [3H]histamine from human H3 receptor expressed in HEK293 cells after 1 to 1.5 hrs by scintillation counting
[2] = molecular target: Histamine H4 receptor (Homo sapiens, UniProt Q9H3N8); assay: Displacement of [3H]histamine from human H4 receptor expressed in HEK293 cells after 1 to 1.5 hrs by scintillation counting
Chain of Histamine H4 receptor (Homo sapiens, UniProt Q9H3N8) (Q9H3N8 whole entry): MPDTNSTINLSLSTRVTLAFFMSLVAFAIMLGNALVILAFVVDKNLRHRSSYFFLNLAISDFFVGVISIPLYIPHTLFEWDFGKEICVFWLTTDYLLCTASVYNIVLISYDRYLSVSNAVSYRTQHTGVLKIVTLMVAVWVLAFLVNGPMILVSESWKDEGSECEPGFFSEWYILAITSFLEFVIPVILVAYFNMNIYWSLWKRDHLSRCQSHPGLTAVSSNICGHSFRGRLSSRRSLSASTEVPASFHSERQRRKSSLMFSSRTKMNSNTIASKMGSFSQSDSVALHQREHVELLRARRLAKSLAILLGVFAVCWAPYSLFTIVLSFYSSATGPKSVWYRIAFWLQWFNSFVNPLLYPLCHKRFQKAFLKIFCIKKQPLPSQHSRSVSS

[3] = molecular target: Histamine H4 receptor (Homo sapiens, UniProt Q9H3N8, V102A); assay: Displacement of [3H]histamine from human H4 receptor V3.40A mutant expressed in HEK293 cells after 1 to 1.5 hrs by scintillation counting
Chain of Histamine H4 receptor (Homo sapiens, UniProt Q9H3N8, V102A) (Q9H3N8 whole entry V102A): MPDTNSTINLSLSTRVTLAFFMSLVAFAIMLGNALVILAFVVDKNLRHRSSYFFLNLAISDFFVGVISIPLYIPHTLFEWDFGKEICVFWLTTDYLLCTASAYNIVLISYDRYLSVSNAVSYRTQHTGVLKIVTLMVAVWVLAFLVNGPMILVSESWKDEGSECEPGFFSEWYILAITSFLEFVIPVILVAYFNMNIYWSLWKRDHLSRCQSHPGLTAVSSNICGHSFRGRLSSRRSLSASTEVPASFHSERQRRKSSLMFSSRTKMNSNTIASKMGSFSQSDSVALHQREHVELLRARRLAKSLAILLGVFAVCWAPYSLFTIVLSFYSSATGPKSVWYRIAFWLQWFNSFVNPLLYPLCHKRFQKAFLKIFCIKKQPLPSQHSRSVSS

[4] = molecular target: Histamine H4 receptor (Homo sapiens, UniProt Q9H3N8, Q347L); assay: Displacement of [3H]histamine from human H4 receptor Q7.42L mutant expressed in HEK293 cells after 1 to 1.5 hrs by scintillation counting
Chain of Histamine H4 receptor (Homo sapiens, UniProt Q9H3N8, Q347L) (Q9H3N8 whole entry Q347L): as the sequence (Q9H3N8 whole entry V102A) above, with A102V, Q347L counted along it

[5] = molecular target: Histamine H4 receptor (Homo sapiens, UniProt Q9H3N8, T323M); assay: Displacement of [3H]histamine from human H4 receptor T6.55M mutant expressed in HEK293 cells after 1 to 1.5 hrs by scintillation counting
Chain of Histamine H4 receptor (Homo sapiens, UniProt Q9H3N8, T323M) (Q9H3N8 whole entry T323M): as the sequence (Q9H3N8 whole entry V102A) above, with A102V, T323M counted along it

[6] = molecular target: Histamine H4 receptor (Homo sapiens, UniProt Q9H3N8, N147Y); assay: Displacement of [3H]histamine from human H4 receptor N4.57Y mutant expressed in HEK293 cells after 1 to 1.5 hrs by scintillation counting
Chain of Histamine H4 receptor (Homo sapiens, UniProt Q9H3N8, N147Y) (Q9H3N8 whole entry N147Y): as the sequence (Q9H3N8 whole entry V102A) above, with A102V, N147Y counted along it

[7] = molecular target: Histamine H4 receptor (Homo sapiens, UniProt Q9H3N8, T178A); assay: Displacement of [3H]histamine from human H4 receptor T5.42A mutant expressed in HEK293 cells after 1 to 1.5 hrs by scintillation counting
Chain of Histamine H4 receptor (Homo sapiens, UniProt Q9H3N8, T178A) (Q9H3N8 whole entry T178A): as the sequence (Q9H3N8 whole entry V102A) above, with A102V, T178A counted along it

[8] = molecular target: Histamine H4 receptor (Homo sapiens, UniProt Q9H3N8, E182Q); assay: Displacement of [3H]JNJ7777120 from human H4 receptor E5.46Q mutant expressed in HEK293 cells after 1 to 1.5 hrs by scintillation counting
Chain of Histamine H4 receptor (Homo sapiens, UniProt Q9H3N8, E182Q) (Q9H3N8 whole entry E182Q): as the sequence (Q9H3N8 whole entry V102A) above, with A102V, E182Q counted along it
Outline: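 HEK293T cells transiently transfected (PEI method) with human H4R E5.46Q cDNA, membranes harvested 2 days later. Crude membranes in 50 mM Tris-HCl pH 7.4 with ~10 nM [3H]JNJ-7777120 and compound at 1 pM to 0.1 mM, room temperature, shaking. Separation by filtration on PEI-presoaked GF/C, ice-cold Tris washes. pKi as mean ± SEM of at least three experiments run in triplicate.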

Chain of Histamine H3 receptor (Q9Y5N1 whole entry): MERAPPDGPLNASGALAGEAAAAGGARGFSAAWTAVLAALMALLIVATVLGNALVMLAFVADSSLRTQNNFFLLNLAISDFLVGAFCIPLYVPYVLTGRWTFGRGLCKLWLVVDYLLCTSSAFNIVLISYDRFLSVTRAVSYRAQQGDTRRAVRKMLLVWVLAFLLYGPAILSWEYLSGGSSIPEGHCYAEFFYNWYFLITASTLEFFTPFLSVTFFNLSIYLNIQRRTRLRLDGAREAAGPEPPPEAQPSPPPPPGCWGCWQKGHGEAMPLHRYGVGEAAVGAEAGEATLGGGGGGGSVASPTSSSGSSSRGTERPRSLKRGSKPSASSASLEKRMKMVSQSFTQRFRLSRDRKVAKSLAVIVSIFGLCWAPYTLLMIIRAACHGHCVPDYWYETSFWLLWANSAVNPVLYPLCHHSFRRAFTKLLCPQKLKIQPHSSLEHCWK

## c1ccc(CN/C(=N/C2CCCC2)SCCCc2c[nH]cn2)cc1
[1]
  Ki: 42.7 nM
[2]
  Ki: 42.7 nM

## c1ccc(CN/C(=N/C2CCCCC2)SCCCc2c[nH]cn2)cc1
[1]
  Ki: 9.77 nM
[2]
  Ki: 75.9 nM

## CCCCN/C(=N/C1CCCC1)SCCCc1c[nH]cn1
[1]
  Ki: 46.8 nM
[2]
  Ki: 16.2 nM

## Clc1ccc(C/N=C(/NC2CCCCC2)SCCCc2c[nH]cn2)cc1Cl
[1]
  Ki: 1.02 nM
[2]
  Ki: 148 nM

## CCCCN/C(=N/Cc1ccc(Cl)cc1)SCCCc1c[nH]cn1
[1]
  Ki: 4.9 nM
[2]
  Ki: 89.1 nM

## Clc1ccc(C/N=C(/NCc2ccccc2)SCCCc2c[nH]cn2)cc1
[1]
  Ki: 17 nM
[2]
  Ki: 229 nM

## Clc1ccc(C/N=C(/NCc2ccccc2)SCCCc2c[nH]cn2)cc1Cl
[1]
  Ki: 32.4 nM
[2]
  Ki: 380 nM

## c1nc(CCCS/C(=N\C2CCCC2)NC2CCCCC2)c[nH]1
[1]
  Ki: 18.6 nM
[2]
  Ki: 31.6 nM

## CC(C)(C)N/C(=N/C1CCCC1)SCCCc1c[nH]cn1
[1]
  Ki: 67.6 nM
[2]
  Ki: 29.5 nM

## CCCCN/C(=N/Cc1ccc(Cl)c(Cl)c1)SCCCc1c[nH]cn1
[1]
  Ki: 4.68 nM
[2]
  Ki: 89.1 nM

## N#Cc1ccc(C/N=C(/NC2CCCCC2)SCCCc2c[nH]cn2)cc1
[1]
  Ki: 1.62 nM
[2]
  Ki: 126 nM

## O=[N+]([O-])c1ccc(C/N=C(/NC2CCCCC2)SCCCc2c[nH]cn2)cc1
[1]
  Ki: 1.15 nM
[2]
  Ki: 135 nM

## Clc1ccc(CN=C(NC2CCCCC2)SCCCc2cnc[nH]2)cc1
[3]
  Ki: 63.1 nM
[4]
  Ki: 12.6 nM
[5]
  Ki: 12.6 nM
[6]
  Ki: 316 nM
[7]
  Ki: 12.6 nM
[1]
  Ki: 1.05 nM
[2]
  Ki: 47.9 nM
[8]
  Ki: 158 nM

## NC(=NCc1ccc(Cl)cc1)SCCCc1cnc[nH]1 [CLOBENPROPIT]
[3]
  Ki: 10 nM
[4]
  Ki: 1 nM
[5]
  Ki: 1.58 nM
[6]
  Ki: 15.8 nM
[7]
  Ki: 2.51 nM
[8]
  Ki: 50.1 nM
